Measurements as given in ChEMBL document CHEMBL3784921, “Mimicking of Arginine by Functionalized N(ω)-Carbamoylated Arginine As a New Broadly Applicable Approach to Labeled Bioactive Peptides: High Affinity Angiotensin, Neuropeptide Y, Neuropeptide FF, and Neurotensin Receptor Ligands As Examples” (J Med Chem, 2016).
*1 amine or outer side, *2 acyl side, *3 side chain or, on linkers, in order; H or OH if unused. Where a SMILES comes first, the peptide text is derived from it. [ ]: non-standard residue; d: D form. X1 = CCC(=O)NCCCCNC(=O)/N=C(\N)NCCC[C@H](N[*:1])C(=O)[*:2]

Legend:
[1] = target: Neurotensin receptor type 2 (Homo sapiens, UniProt O95665); assay: Displacement of [3H]NT(8 to 13 residues) from human NTSR2 expressed in HEK293 cell membranes
[2] = target: T1, Neurotensin receptor type 1 (Homo sapiens, UniProt P30989); assay: Displacement of [3H]-{Nomega-[N-(4-propanoylaminobutyl)aminocarbonyl]}Arg-Arg-ProTyr-Ile-Leu-OH Tris(hydrotrifluoroacetate) from human NTSR1 transfected in CHO cells co-expressing Galpha16-mtAEQ after 2 hrs by liquid scintillation counting; assay type: cell-based
[3] = target: T1, Neurotensin receptor type 1; assay: Agonist activity at NTSR1 in human HT-29 cells assessed as induction of intracellular Ca2+ mobilization by fura-2 dye-based spectrofluorimetric analysis; assay type: functional, cell-based; conditions: read-out: EC50
[4] = Chemical stability of compound at 200 uM at pH 7 at 21 degC after 24 to 48 hrs by reversed-phase HPLC analysis; assay type: physicochemical; conditions: buffer, pH 7, 200 µM
Outline: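 Peptide incubated in phosphate buffer (PBS), pH 7.0, 21 °C, for 24 or 48 h. Remaining intact peptide assessed by reversed-phase HPLC chromatograms.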

[5] = Drug degradation in human HT-29 cells at 50 uM after 2 hrs by reversed-phase HPLC analysis; assay type: ADME, cell-based; conditions: read-out: Drug degradation
Outline: (§1)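 Stability tested under binding-assay conditions for up to 6 h: AT1 ligands with CHO-hAT1 cells and NTSR1 ligands with HT-29 cells. Samples analysed by reversed-phase HPLC chromatography.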

[6] = target: T1, Neurotensin receptor type 1; assay: Displacement of [3H]-{Nomega-[N-(4-propanoylaminobutyl)aminocarbonyl]}Arg-Arg-ProTyr-Ile-Leu-OH Tris(hydrotrifluoroacetate) from NTSR1 in human HT-29 cells after 2 hrs by liquid scintillation counting; assay type: cell-based
[7] = Drug degradation in human HT-29 cells at 50 uM after 6 hrs by reversed-phase HPLC analysis; assay type: ADME, cell-based; conditions: read-out: Drug degradation; outline: as §1
[8] = target: T2, Type-1 angiotensin II receptor (Homo sapiens, UniProt P30556); assay: Displacement of [3H]-Asp-{Nomega-[N-(4-propanoylaminobutyl)aminocarbonyl]}Arg-ValTyr-Ile-His-Pro-Phe-OH Tris(hydrotrifluoroacetate) from human AT1 receptor transfected in CHO cells co-expressing Galpha16-mtAEQ after 2 hrs by liquid scintillation counting; assay type: cell-based
T2 sequence (P30556 whole entry): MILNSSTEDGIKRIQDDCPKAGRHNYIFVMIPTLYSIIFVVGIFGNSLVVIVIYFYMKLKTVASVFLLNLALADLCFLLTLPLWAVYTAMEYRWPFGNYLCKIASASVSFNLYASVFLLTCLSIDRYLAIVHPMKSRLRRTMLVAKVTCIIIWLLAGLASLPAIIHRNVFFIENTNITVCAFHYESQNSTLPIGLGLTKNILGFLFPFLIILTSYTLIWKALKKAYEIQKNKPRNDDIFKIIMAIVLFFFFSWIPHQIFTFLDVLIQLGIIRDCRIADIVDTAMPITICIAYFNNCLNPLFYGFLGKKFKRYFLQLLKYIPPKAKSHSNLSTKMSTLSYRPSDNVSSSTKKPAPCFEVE

[9] = Drug degradation in CHO cells expressing human AT1 receptor at 50 uM after 2 hrs by reversed-phase HPLC analysis; assay type: ADME, cell-based, Cricetulus griseus; conditions: chinese hamster, read-out: Drug degradation; outline: as §1
[10] = target: T2, Type-1 angiotensin II receptor; assay: Agonist activity at human AT1 receptor transfected in CHO cells co-expressing Galpha16-mtAEQ assessed as induction of intracellular Ca2+ mobilization by bioluminescence assay; assay type: functional, cell-based
[11] = Drug degradation in CHO cells expressing human AT1 receptor at 50 uM after 6 hrs by reversed-phase HPLC analysis; assay type: ADME, cell-based, Cricetulus griseus; conditions: chinese hamster, read-out: Drug degradation; outline: as §1
[12] = target: T1, Neurotensin receptor type 1; assay: biochemical
[13] = target: T1, Neurotensin receptor type 1; assay: biochemical; remark: listed apart in the source
[14] = target: T1, Neurotensin receptor type 1; assay: Binding affinity to human NTSR1 receptor transfected in CHO cells co-expressing Galpha16-mtAEQ after 2 hrs by liquid scintillation counting; assay type: cell-based
[15] = target: T3, Neuropeptide FF receptor 2 (Homo sapiens, UniProt Q9Y5X5); assay: Displacement of [3H]EYE from human NPFF2 receptor expressed in CHO cell membranes after 1 hr by liquid scintillation spectrophotometric counting
[16] = target: T3, Neuropeptide FF receptor 2; assay: Binding affinity to human NPFF2 receptor expressed in CHO cell membranes after 1 hr by liquid scintillation spectrophotometric counting
[17] = target: T2, Type-1 angiotensin II receptor; assay: biochemical
[18] = Binding affinity to AT1 receptor natively expressed in rat mesangial cells; assay type: cell-based
[19] = target: T2, Type-1 angiotensin II receptor; assay: Displacement of [3H]-Angiotensin 2 from human AT1 receptor transfected in CHOK1 cells preincubated for 30 mins with bovine serum albumin followed by radioligand addition by liquid scintillation counting; assay type: cell-based, CHO-K1

T1 sequence (P30989 whole entry): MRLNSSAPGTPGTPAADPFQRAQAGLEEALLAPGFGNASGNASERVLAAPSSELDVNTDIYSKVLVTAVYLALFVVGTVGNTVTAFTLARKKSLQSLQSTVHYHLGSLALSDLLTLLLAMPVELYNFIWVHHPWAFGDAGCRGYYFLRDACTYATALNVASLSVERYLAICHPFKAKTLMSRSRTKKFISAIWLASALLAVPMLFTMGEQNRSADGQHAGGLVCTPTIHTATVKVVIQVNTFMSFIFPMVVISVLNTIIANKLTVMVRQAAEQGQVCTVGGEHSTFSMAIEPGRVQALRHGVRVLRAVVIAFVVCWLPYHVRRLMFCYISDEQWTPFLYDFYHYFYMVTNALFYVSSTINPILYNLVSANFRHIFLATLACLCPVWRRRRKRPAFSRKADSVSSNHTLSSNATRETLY
T3 sequence (Q9Y5X5 whole entry): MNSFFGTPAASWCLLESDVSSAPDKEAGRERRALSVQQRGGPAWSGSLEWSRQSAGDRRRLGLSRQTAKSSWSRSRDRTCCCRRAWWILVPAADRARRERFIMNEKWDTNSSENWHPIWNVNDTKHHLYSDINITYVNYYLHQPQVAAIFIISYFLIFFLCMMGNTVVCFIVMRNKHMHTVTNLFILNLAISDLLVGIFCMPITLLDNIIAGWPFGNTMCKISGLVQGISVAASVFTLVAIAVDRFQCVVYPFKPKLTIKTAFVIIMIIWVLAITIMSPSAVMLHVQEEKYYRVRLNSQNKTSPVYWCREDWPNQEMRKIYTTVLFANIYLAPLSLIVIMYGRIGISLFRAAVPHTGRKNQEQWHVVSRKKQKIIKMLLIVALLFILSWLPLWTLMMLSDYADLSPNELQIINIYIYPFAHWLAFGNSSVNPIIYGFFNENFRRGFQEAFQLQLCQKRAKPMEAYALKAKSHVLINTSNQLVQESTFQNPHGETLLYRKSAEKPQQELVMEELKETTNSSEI
Chain of Neurotensin receptor type 2 (O95665 whole entry, the tested form may be a part): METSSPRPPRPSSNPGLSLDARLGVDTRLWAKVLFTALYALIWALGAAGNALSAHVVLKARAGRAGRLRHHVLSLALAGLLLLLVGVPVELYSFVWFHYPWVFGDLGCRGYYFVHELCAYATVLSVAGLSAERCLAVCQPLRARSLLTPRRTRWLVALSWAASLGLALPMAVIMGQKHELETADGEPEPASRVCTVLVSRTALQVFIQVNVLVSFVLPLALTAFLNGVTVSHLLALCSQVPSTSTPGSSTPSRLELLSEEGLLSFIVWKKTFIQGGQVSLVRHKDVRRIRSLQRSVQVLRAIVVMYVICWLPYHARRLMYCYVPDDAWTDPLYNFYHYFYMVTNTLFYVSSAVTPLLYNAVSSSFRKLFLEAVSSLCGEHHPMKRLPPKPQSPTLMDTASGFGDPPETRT

Compound: CCC(=O)NCCCCNC(=O)/N=C(\N)NCCC[C@H](N)C(=O)N[C@@H](CCCNC(=N)N)C(=O)N1CCC[C@H]1C(=O)N[C@@H](Cc1ccc(O)cc1)C(=O)N[C@H](C(=O)N[C@@H](CC(C)C)C(=O)O)[C@@H](C)CC.O=C(O)C(F)(F)F.O=C(O)C(F)(F)F.O=C(O)C(F)(F)F (H-[X1]RPYIL-OH)
- Ki [1]: 2500 pM
- Ki [2]: 630 pM
- EC50 [3]: 2000 pM
- Stability [4]: Stable
- metabolised at 2 h, 50 µM [5]: < 4%
- IC50 [6]: 1350 pM
- Ki [6]: 470 pM
- metabolised at 6 h, 50 µM [7]: < 4%

Compound: CCC(=O)NCCCCNC(=O)/N=C(\N)NCCC[C@H](NC(=O)[C@@H](N)CC(=O)O)C(=O)N[C@H](C(=O)N[C@@H](Cc1ccc(O)cc1)C(=O)N[C@H](C(=O)N[C@@H](Cc1cnc[nH]1)C(=O)N1CCC[C@H]1C(=O)N[C@@H](Cc1ccccc1)C(=O)O)[C@@H](C)CC)C(C)C.O=C(O)C(F)(F)F.O=C(O)C(F)(F)F.O=C(O)C(F)(F)F (H-D[X1]VYIHPF-OH)
- Stability [4]: Stable
- IC50 [8]: 2190 pM
- Ki [8]: 710 pM
- metabolised at 2 h, 50 µM [9]: < 5.5%
- EC50 [10]: 1100 pM
- metabolised at 6 h, 50 µM [11]: < 2%

Compound: O=C(O)C(F)(F)F.O=C(O)C(F)(F)F.O=C(O)C(F)(F)F.[3H]CC([3H])C(=O)NCCCCNC(=O)/N=C(\N)NCCC[C@H](N)C(=O)N[C@@H](CCCNC(=N)N)C(=O)N1CCC[C@H]1C(=O)N[C@@H](Cc1ccc(O)cc1)C(=O)N[C@H](C(=O)N[C@@H](CC(C)C)C(=O)O)[C@@H](C)CC (some centres undefined)
- Kd [12]: 440 pM
- Kd [13]: 510 pM
- Kd [14]: 580 pM

Compound: H-EYWSLAAPQRF-NH2
- Ki [15]: 530 pM
- Kd [16]: 540 pM

Compound: O=C(O)C(F)(F)F.O=C(O)C(F)(F)F.O=C(O)C(F)(F)F.[3H]CC([3H])C(=O)NCCCCNC(=O)/N=C(\N)NCCC[C@H](NC(=O)[C@@H](N)CC(=O)O)C(=O)N[C@H](C(=O)N[C@@H](Cc1ccc(O)cc1)C(=O)N[C@H](C(=O)N[C@@H](Cc1cnc[nH]1)C(=O)N1CCC[C@H]1C(=O)N[C@@H](Cc1ccccc1)C(=O)O)[C@@H](C)CC)C(C)C (some centres undefined)
- Kd [17]: 940 pM
- Kd [18]: 1500 pM

Compound: CCOc1nc2cccc(C(=O)O)c2n1Cc1ccc(-c2ccccc2-c2nnn[nH]2)cc1
- IC50 [19]: 690 pM
- IC50 [8]: 10700 pM
- Ki [8]: 3500 pM
